Activity calls are given as the source filed them. The calls are words filed in the database; no cut-off is given here.
Assays:
Format in all cases: functional
[1] = (§1) Antimigration against human MCF7/AZ cells at 10 to 25 uM after 24 hrs by wound healing assay
In short: (§2)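 Confluent MCF-7/AZ monolayers were washed twice with PBS and scratched to leave a gap of about 1500 μm, then imaged. Medium with or without compound was added, at concentrations chosen from the 24 h MTT assay. After 24 h of migration the wound was imaged again and compared with the first image. Migration was expressed as migratory velocity (μm/h).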

[2] = Cytotoxicity against human MCF7/AZ cells assessed as reduction of cell viability after 24 hrs by MTT assay
In short: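 MCF-7/AZ cells were seeded at 1.5 × 10^4 cells/well in medium with 5% FBS and penicillin/streptomycin, then grown 24 h at 37 C under 5% CO2. They were exposed 24 h to eight concentrations (1, 5, 10, 20, 40, 60, 80, 100 μM). Part of the medium was removed before adding MTT, and OD was read. Mean OD came from three independent experiments. OD80/IC20 (20% viability loss) was read from the graphs.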

MCF7/AZ = assay: as §1; in short: as §2

With CCC(=O)c1cc(OC)c(OCC(=O)O)c(OC)c1 the “inhibition (INH)” value [1] was 52% and the IC20 [2] was > 100 µM.

For CCC(=O)c1ccc(OCC(=O)O)cc1C, the inhibition (MCF7/AZ) was “inactive” and the IC20 [2] was 10 µM.

In the case of CCC(=O)c1ccc(OCC(=O)O)cc1OC, the “inhibition (INH)” value [1] is reported as 29% and the IC20 [2] is reported as > 100 µM.

With CCC(=O)c1ccc(OCC(=O)O)cc1 the inhibition (MCF7/AZ) was “inactive” and the IC20 [2] was 25 µM.

For C=C(CC)C(=O)c1ccc(OCC(=O)O)c(Cl)c1Cl [ETHACRYNIC ACID], the inhibition (MCF7/AZ) was “inactive” and the IC20 [2] was > 100 µM.

For CCC(=O)c1ccc(OCC(=O)O)c(OC)c1, the “inhibition (INH)” value [1] was 38% and the IC20 [2] was > 100 µM.

For CCC(=O)c1ccc(OCC(=O)O)c(C)c1, the inhibition (MCF7/AZ) was “inactive” and the IC20 [2] was 20 µM.
